# Laboratory results: ChEMBL document CHEMBL4145471, “New 1,5 and 2,5-disubstituted tetrazoles-dependent activity towards surface barrier of Candida albicans” (Eur J Med Chem, 2018)
# Active and inactive are the calls of the source. The rule behind the calls is not given here.
# Experiments:
# Candida albicans [1] = assay: Ratio of MIC for Candida albicans ATCC 90028 in absence of ergosterol to MIC for Candida albicans ATCC 90028 in presence of ergosterol; format: functional
# In short: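 MICs per modified M27-A3 in RPMI with or without ergosterol (final 400 µg/mL, dissolved in 10% DMSO/1% Tween 80 with heating). Inoculum 10³ CFU/mL; tetrazoles and itraconazole tested at 512–1 µg/mL, amphotericin B at 125–0.24 µg/mL. Plates were incubated at 35°C and read at 72 h; MIC was the lowest concentration with no visible growth. Run in triplicate on three days, geometric means.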
# Candida albicans [2] = assay: Induction of apoptosis in Candida albicans ATCC 90028 biofilms assessed as detection of DNA ladder at 256 ug/ml after 10 mins by […]; format: functional, organism-based
# Candida albicans [3] = assay: Induction of early apoptosis in Candida albicans ATCC 90028 biofilms at 256 ug/ml after 18 hrs by propidium iodide/acridine orange staining based confocal laser scanning microscopic analysis; format: functional, organism-based
# In short: (§1)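 Caco-2-free model: the TR146 epithelial layer, 21 days post-seeding on filter inserts, was inoculated with 1.0–1.2×10^5/mL log-phase ATCC 90028 yeast. Biofilms were treated at 256, 16 or 0.0313 µg/mL for 18–48 h at 37°C in 5% CO2 and washed with PBS. Unfixed cells were stained with propidium iodide (5 µg/mL) and acridine orange, then imaged by confocal laser scanning microscopy.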
# Candida albicans [4] = assay: Antifungal activity against Candida albicans ATCC 90028 infected in Galleria mellonella larvae assessed as increase in health score at 16 ug/ml treated for 60 mins post infection measured after 18 hrs; format: functional, organism-based
# Candida albicans [5] = assay: Induction of necrosis in Candida albicans ATCC 90028 biofilms assessed as loss of cell membrane integrity at 0.03 ug/ml after 18 hrs by propidium iodide/acridine orange staining based confocal laser scanning microscopic analysis; format: functional, organism-based; in short: as §1
# Candida albicans [6] = assay: Antifungal activity against Candida albicans ATCC 90028 after 72 hrs in presence of ergosterol by M27-A3 microdilution method; format: functional; conditions: ATCC 90028, 72 h
# In short: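 Ergosterol-modified M27-A3 assay. Compounds at 512-1 µg/mL serially diluted in RPMI; the 10^3 CFU/mL inoculum is made in RPMI with ergosterol (dissolved in 10% DMSO/1% Tween 80, heated), giving 400 µg/mL ergosterol in the wells. Itraconazole and amphotericin B serve as controls. Plates at 35°C, read after 72 h. MIC is the lowest concentration without visible growth; triplicate on three days, geometric means.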
# Candida albicans [7] = assay: Induction of necrosis in Candida albicans ATCC 90028 biofilms at 256 ug/ml after 18 hrs by propidium iodide/acridine orange staining based confocal laser scanning microscopic analysis; format: functional, organism-based; in short: as §1
# Candida albicans [8] = assay: Induction of early apoptosis in Candida albicans ATCC 90028 biofilms assessed as chromatin condensation at 0.03 ug/ml after 18 hrs by propidium iodide/acridine orange staining based confocal laser scanning microscopic analysis; format: functional, organism-based; in short: as §1
# Candida albicans [9] = assay: Antifungal activity against Candida albicans ATCC 90028 infected in Galleria mellonella larvae assessed as increase in larvae health score at 16 ug/ml preincubated for 30 mins followed by fungal infection and measured after 18 to 48 hrs; format: functional, organism-based
# In short: (§2)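 Larvae (195±17 mg, ethanol-disinfected) were injected with 10 µL C. albicans into the last right proleg. Compound at 16 µg/mL in RPMI (10 µL) went into the last left proleg 30 min or 1 h after infection, or 1 h or 30 min before it. A health index was scored from mobility, cocoon formation, melanization and survival, with monitoring every 24 h for 2 days. Controls were infected and PBS-injected larvae.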
# Candida albicans [10] = assay: Antifungal activity against Candida albicans ATCC 90028 infected in Galleria mellonella larvae assessed as increase in health score at 16 ug/ml treated for 60 mins post infection measured after 48 hrs; format: functional, organism-based; in short: as §2
# Candida albicans [11] = assay: Induction of necrosis in Candida albicans ATCC 90028 biofilms assessed as loss of cell membrane integrity at 16 ug/ml after 18 hrs by propidium iodide/acridine orange staining based confocal laser scanning microscopic analysis; format: functional, organism-based; in short: as §1
# Candida albicans [12] = assay: Antifungal activity against Candida albicans ATCC 90028 infected in Galleria mellonella larvae assessed as survival at 16 ug/ml treated for 30 to 60 mins post infection and measured after 48 hrs; format: functional, organism-based
# In short: (§3)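 G. mellonella larvae (195±17 mg, ethanol-disinfected) were given 10 µL C. albicans suspension into the last right proleg. A single 10 µL dose at 16 µg/mL in RPMI (diluted from 1600 µg/mL stock) went into the last left proleg, either 30 min or 1 h after infection or 1 h or 30 min before it. Survival was checked every 24 h for 2 days. Untreated infected larvae and PBS-injected larvae served as controls; ≥3 independent experiments, mean±SEM.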
# Candida albicans [13] = assay: Antifungal activity against Candida albicans ATCC 90028 infected in Galleria mellonella larvae assessed as increase in larvae survival at 16 ug/ml preincubated for 30 to 60 mins followed by fungal infection and measured every 24 hrs for 2 days; format: functional, organism-based; in short: as §3
# Candida albicans [14] = assay: Antifungal activity against Candida albicans ATCC 90028 assessed as reduction in cell adherence to human Caco2 cells at 0.0313 ug/ml preincubated for 2 hrs followed by compound washout and resuspended in RPMI medium measured after 18 hrs by colony counting assay relative to control; format: functional; parameters: scale not given: the % may be the effect or the level left
# In short: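 Yeasts grown 18 h in YEPD at 30°C, then exposed at 10^4/mL to compound in RPMI for 2 h at 35°C with shaking. Washed twice in PBS, resuspended in RPMI and added to Caco-2 monolayers (18 h culture in EMEM/10% FCS) for 2 h at 37°C, 5% CO2. Non-adherent cells rinsed off, Caco-2 lysed with water, and adherent yeasts counted as colonies on Sabouraud agar after 18 h at 30°C. Expressed as % of cells added versus untreated; three experiments.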
# Candida albicans [15] = assay: Antifungal activity against Candida albicans ATCC 90028 infected in Galleria mellonella larvae assessed as increase in larvae health score at 16 ug/ml treated for 30 mins post infection and measured after 18 to 48 hrs; format: functional, organism-based; in short: as §2
# Candida albicans [16] = assay: Synergistic antifungal activity against Candida albicans ATCC 90028 at 80 ug/ml after 48 hrs in presence of fluconazol by checkerboard assay; format: functional
compound,measurement,setting,value
ClCCCn1nnnc1-c1ccccc1Cl,Ratio,Candida albicans [1],2
CCOC(=O)CCn1nnc(-c2ccccc2)n1,Activity,Candida albicans [2],inactive
same,Activity,Candida albicans [3],Active
same,Activity,Candida albicans [4],Active
same,Activity,Candida albicans [5],Active
same,MIC,Candida albicans [6],64 µg/mL
same,Activity,Candida albicans [7],Active
same,Activity,Candida albicans [8],Active
same,Activity,Candida albicans [9],Active
same,Activity,Candida albicans [10],inactive
same,Activity,Candida albicans [11],Active
same,Activity,Candida albicans [12],inactive
same,Activity,Candida albicans [13],Active
same,Activity,Candida albicans [14],63.41%
same,Activity,Candida albicans [15],Active
Cc1ccc(-c2nnn(CCCN3CCOCC3)n2)cc1,fractional inhibitory concentration index (FICI),Candida albicans [16],>1
